Assay results: article PMC3717983 (Journal of medicinal chemistry, 2013)
Like-named read-outs stand apart in the source and are kept apart here. Marks after values point to notes of the source that are not given here.

Tests used:
Type in all cases: biochemical
[1] = biological target: T1, human α-thrombin (Homo sapiens, UniProt P00734); settings: pH 7.4, 25 °C, Spectrozyme TH
[2] = biological target: T1, human α-thrombin
In short: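 Human α-thrombin (5 nM) was preincubated with fixed test compound concentrations (0–9.90 μM), either overnight at 25 °C or 2 h at 37 °C, in 20 mM Tris-HCl pH 7.4 with 100 mM NaCl, 2.5 mM CaCl2 and 0.1% PEG8000. Initial rates of Spectrozyme TH hydrolysis (2–80 μM) were read at 405 nm, at under 10% substrate consumption. Standard Michaelis-Menten fit gave KM and VMAX.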

[3] = biological target: T1, human α-thrombin; assay: Thrombin inhibition by 9a in presence of exosite 1 or exosite 2 ligands
[4] = biological target: recombinant wild-type thrombin (rWT) (Homo sapiens, UniProt P00734); assay: Inhibition of recombinant thrombin, S2238 hydrolysis assay; settings: overnight 25 °C
In short: (§1)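 Recombinant wild-type and Ala-mutant thrombins were made in […] form by PCR mutagenesis, expressed in BHK cells, HPC4 immunoaffinity-purified and activated. Active-site concentration came from amidolytic assay and antithrombin titration. Enzyme (1.5–7.5 nM final) was incubated with test compound overnight at 25 °C in pH 7.4 Tris buffer. S2238 was added and initial rate read at 405 nm. At least 9–10 concentrations were fitted by logistic equation for apparent IC50, HS, Y0 and YM. Mutant IC50 is expressed relative to recombinant wild type.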

[5] = biological target: R93A thrombin (Homo sapiens, UniProt P00734, R452A); assay: as above; settings: overnight 25 °C
In short: as §1

[6] = biological target: R97A thrombin (Homo sapiens, UniProt P00734, R456A); assay: as above; settings: overnight 25 °C
In short: as §1

[7] = biological target: R101A thrombin (Homo sapiens, UniProt P00734, R461A); assay: as above; settings: overnight 25 °C
In short: as §1

[8] = biological target: R126A thrombin (Homo sapiens, UniProt P00734, R486A); assay: as above; settings: overnight 25 °C
In short: as §1

[9] = biological target: R165A thrombin (Homo sapiens, UniProt P00734, R533A); assay: as above; settings: overnight 25 °C
In short: as §1

[10] = biological target: K169A thrombin (Homo sapiens, UniProt P00734, K537A); assay: as above; settings: overnight 25 °C
In short: as §1

[11] = biological target: R173A thrombin (Homo sapiens, UniProt P00734, R541A); assay: as above; settings: overnight 25 °C
In short: as §1

[12] = biological target: R175A thrombin (Homo sapiens, UniProt P00734, R543A); assay: as above; settings: overnight 25 °C
In short: as §1

[13] = biological target: R233A thrombin (Homo sapiens, UniProt P00734, R608A); assay: as above
In short: as §1

[14] = biological target: K235A thrombin (Homo sapiens, UniProt P00734, K610A); assay: as above; settings: overnight 25 °C
In short: as §1

[15] = biological target: K236A thrombin (Homo sapiens, UniProt P00734, K611A); assay: as above; settings: overnight 25 °C
In short: as §1

[16] = biological target: K240A thrombin (Homo sapiens, UniProt P00734, K615A); assay: as above; settings: overnight 25 °C
In short: as §1

[17] = test system: human plasma; assay: Human plasma clotting assay, activated partial thromboplastin time
In short: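 APTT on a fibrometer using a one-stage recalcification assay. Citrated human plasma, test compound or vehicle, and pre-warmed 0.2% ellagic acid were mixed and incubated 4 min. Clotting was started with 25 mM CaCl2 at 37 °C and clotting time recorded. Run in duplicate. A quadratic trend line gave the concentration that doubles APTT.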

[18] = test system: human plasma; assay: Human plasma clotting assay, prothrombin time; settings: citrated human plasma
In short: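 PT on a fibrometer using a one-stage recalcification assay. Test compound or vehicle was mixed with citrated human plasma and incubated 30 s at 37 °C. Pre-warmed reconstituted thromboplastin was then added and clotting time recorded. Run in duplicate. A quadratic trend line gave the concentration that doubles PT.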

[19] = [9a] 0.63 μM, 2 hr incubation at 37°C
[20] = [9a] 0.63 μM, overnight incubation at 25°C
[21] = [9a] 1.53 μM, 2 hr incubation at 37°C
[22] = [9a] 1.80 μM, overnight incubation at 25°C
[23] = [9a] 3.60 μM, 2 hr incubation at 37°C
[24] = [9a] 3.60 μM, overnight incubation at 25°C
[25] = [9a] 9.90 μM, 2 hr incubation at 37°C
[26] = Heparin (UFH) 4.2 μM, overnight 25 °C
[27] = Heparin (UFH) 25.0 μM, overnight 25 °C
[28] = Heparin (UFH) 42.6 μM, overnight 25 °C
[29] = Hirugen peptide (HirP) 5 nM, overnight 25 °C
[30] = Hirugen peptide (HirP) 15 nM, overnight 25 °C
[31] = Octasaccharide H8 1.0 μM, overnight 25 °C
[32] = Octasaccharide H8 3.0 μM, overnight 25 °C
[33] = Octasaccharide H8 10 μM, overnight 25 °C
[34] = Octasaccharide H8 20 μM, overnight 25 °C
[35] = γ′-Fibrinogen peptide (FibP) 0.2 μM, overnight 25 °C
[36] = γ′-Fibrinogen peptide (FibP) 0.65 μM, overnight 25 °C
[37] = γ′-Fibrinogen peptide (FibP) 2.0 μM, overnight 25 °C
[38] = γ′-Fibrinogen peptide (FibP) 6.5 μM, overnight 25 °C

With `CCOC(=O)c1c(C)oc2cc(OC)c(OCc3oc4cc(OC)c(OCc5oc6cc(OC)c(OS(=O)(=O)[O-])cc6c5C(=O)OCC)cc4c3C(=O)OCC)cc12.[Na+]` [9a] the logIC50 [1] was −6.17 ± 0.03, the “reduction in KM and VMAX” value ([2]; 25 °C) was 0.86–1.2 fold per μM and the “reduction in KM and VMAX” value ([2]; 37 °C) was 0.4–0.6 fold per μM. The Km ([2]; [9a] 0.36 μM, overnight incubation at 25°C) was 11.1 ± 2.5 µM, the Km [2, 19] was 6.7 ± 2.3 µM and the VMAX [2, 19] was 72 ± 8 mAU/min. The Km [2, 20] was 7.7 ± 1.3 µM, the VMAX [2, 20] was 69 ± 3 mAU/min and the Km [2, 21] was 2.2 ± 0.8 µM. For the same compound, the VMAX [2, 21] was 30 ± 2 mAU/min, the Km [2, 22] was 3.2 ± 0.5 µM and the VMAX [2, 22] was 35 ± 1 mAU/min. The Km [2, 23] was 2.7 ± 0.6 µM, the VMAX [2, 23] was 25 ± 1 mAU/min and the Km [2, 24] was 3.1 ± 0.6 µM. It also gave a VMAX [2, 24] of 19 ± 1 mAU/min, a Km [2, 25] of 1.9 ± 0.6 µM and a VMAX [2, 25] of 15 ± 0.8 mAU/min. The “mechanism of thrombin inhibition” value ([2]; both incubation conditions) was “primarily uncompetitive”, the logIC50 ([3]; 0 μM competitor) was −6.17 ± 0.03 and the ΔY ([3]; 0 μM competitor) was 79 ± 9%. For the same compound, the HS [3, 26] was 2.2 ± 0.4, the ΔY [3, 26] was 71 ± 7% and the HS ([3]; Heparin (UFH) 12.8 μM, overnight 25 °C) was 1.8 ± 0.2. For the same compound, the HS [3, 27] was 1.7 ± 0.2, the ΔY [3, 27] was 81 ± 10% and the HS [3, 28] was 1.2 ± 0.2. The ΔY [3, 28] was ~90 ^c %, the ΔY ([3]; Hirugen peptide (HirP) 3 nM, overnight 25 °C) was 44 ± 2% and the HS [3, 29] was 2.4 ± 0.3. For the same compound, the ΔY [3, 29] was 46 ± 2%, the HS [3, 30] was 3.0 ± 0.7 and the ΔY [3, 30] was 43 ± 1%. It also gave an HS [3, 31] of 2.3 ± 0.3, a ΔY [3, 31] of 58 ± 3% and an HS [3, 32] of 2.6 ± 0.6. The ΔY [3, 32] was 54 ± 4%, the HS [3, 33] was 2.8 ± 0.4 and the ΔY [3, 33] was 50 ± 2%. It also gave an HS [3, 34] of 2.6 ± 0.5, a ΔY [3, 34] of 49 ± 2% and an HS [3, 35] of 2.4 ± 0.3. The ΔY [3, 35] was 73 ± 8%, the HS [3, 36] was 2.1 ± 0.3 and the ΔY [3, 36] was 71 ± 8%. The HS [3, 37] was 3.3 ± 0.6, the ΔY [3, 37] was 67 ± 4% and the HS [3, 38] was 2.1 ± 0.6. The ΔY [3, 38] was 65 ± 7%, the HS [4] was 3.4 ± 0.5 ^b and the ΔY [4] was 49 ± 2%. It also gave an HS [5] of 1.8 ± 0.3, a ΔY [5] of 66 ± 6% and an HS [6] of 2.6 ± 0.5. The ΔY [6] was 47 ± 3%, the HS [7] was 2.1 ± 0.6 and the ΔY [7] was 55 ± 6%. The HS [8] was 1.8 ± 0.5, the ΔY [8] was 65 ± 11% and the HS [9] was 1.1 ± 0.3. It also gave a ΔY [9] of 61 ± 8%, an HS [10] of 2.1 ± 0.2 and a ΔY [10] of 59 ± 3%. It also gave an HS [11] of 2.4 ± 0.7, a ΔY [11] of 62 ± 8% and a ΔY [12] of 37 ± 3%. The “fold loss in potency (defect) vs recombinant wild-type” value ([13]; Arg233Ala thrombin) was ~ 3 fold, the ΔY ([13]; R233A, overnight 25 °C) was 44 ± 2% and the ΔY [14] was 50 ± 1%. It also gave an HS [15] of 3.0 ± 0.3, a ΔY [15] of 52 ± 1% and an HS [16] of 2.3 ± 0.4. The ΔY [16] was 49 ± 3%, the “times less potent in plasma anticoagulation than sulfated LMWLs” value ([17]; LMWLs from ref 15) was 10 times and the “concentration required for a 2-fold increase in APTT” value ([17]; citrated human plasma) was 139 µM. The “concentration required for a 2-fold increase in PT” value [18] was 568 µM.
